Measured values from publication PMC3920694 (Iranian Journal of Pharmaceutical Research : IJPR, 2013).
Read-outs that look alike come from different tables or passages of the source.

Columns and labels:
[1] = test system: HT29 (Human colon carcinoma); test: LDH assay cytotoxicity, HT29; type: cell-based; details: HT-29, read-out: IC50 HT29
[2] = test system: Jurkat (Human Acute T-cell leukemia); test: cells; type: cell-based; details: read-out: IC50 Jurkat
[3] = test system: K562 (Human chronic myelogenom leukemia); test: LDH assay cytotoxicity, K562; type: cell-based; details: K562, read-out: IC50 K562
[4] = test system: HepG2 (Human hepatocyte cancer cell line); test: LDH assay cytotoxicity, HepG2; type: cell-based; details: HepG2, read-out: IC50 HepG2
[5] = test system: PC3 (Human prostate adenocarcinoma); test: LDH assay cytotoxicity, PC3; type: cell-based
[6] = test system: HL60 (Human promylocyteic leukemia); test: LDH assay cytotoxicity, HL60; type: cell-based; details: HL-60, read-out: IC50 HL60
[7] = test system: HUVEC (Human umbilical vein endothelial cell); test: LDH assay cytotoxicity, HUVEC; type: cell-based; details: read-out: IC50 HUVEC
[8] = test system: Hela (Human cervix carcinoma); test: LDH assay cytotoxicity, Hela; type: cell-based; details: read-out: IC50 Hela
[9] = test system: cancer cell lines (PC3, HT29, Hela, HL60, Jurkat, K562, MCF7, HepG2); test: LDH assay cytotoxicity, span over the eight cancer cell lines; type: cell-based; details: Homo sapiens, read-out: IC50 on cancer cell lines (range over the eight lines)
In short: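 Cells grown in DMEM with 10% FBS and penicillin/streptomycin at 37°C, 5% CO2. Test compound at 1, 5, 10, 25, 50 and 100 μM for 24 and 48 h. Medium transferred and mixed with LDH reagent plus catalyst (1:45), 30 min in the dark at room temperature. Absorbance read at 490 nm with 630 nm background subtraction. Cell-free medium served as negative control.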

[10] = test system: MCF7 (Human breast adenocarcinoma); test: LDH assay cytotoxicity, MCF7; type: cell-based
[11] = test system: leukemia cell lines (HL60, K562 and Jurkat); test: Trypan blue exclusion, leukemia cell lines; type: cell-based, Human; details: 48 h; compared with structural isomer A; Figures 7-9
[12] = test system: PC3 (Human prostate adenocarcinoma); test: Trypan blue exclusion, PC3; type: cell-based; details: 48 h; Figure 4
In short: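 Cells kept in DMEM with 10% FBS and antibiotics at 37°C, 5% CO2. About 0.75 × 10^5 cells/mL were seeded in 6-well plates and exposed to test compound at several concentrations for 48 h. Cells were then collected, resuspended in 0.4% trypan blue, and unstained cells counted by inverted microscopy. Percent viability was expressed relative to a temozolomide reference control.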

[13] = Homo sapiens, read-out: IC50 PC3, LDH assay, incubation 24 and 48 h described

Structure (SMILES) | IC50 [1] | IC50 [2] | IC50 [3] | IC50 [4] | IC50 [5, 13] | IC50 [6] | IC50 [7] | IC50 [8] | IC50 [9] | IC50 ([5]; Homo sapiens, read-out: IC50 PC3) | IC50 ([10]; Homo sapiens, MCF7, read-out: IC50 MCF7) | effectiveness on leukemia cell lines (HL60, K562 and Jurkat) by trypan blue exclusion [11] | cytotoxic activity on PC3 by trypan blue exclusion [12] | IC50 ([5]; read-out: IC50 PC3, LDH assay, incubation 24 and 48 h described) | IC50 ([10]; read-out: IC50 MCF7, LDH assay, incubation 24 and 48 h described)
O=[N+]([O-])c1ccc(N=NNCCO)cc1 [E, 1-(4-nitrophenyl)-3-(2-hydroxyethyl)triazene] | 8250 ± 2200 nM | 4500 ± 1670 nM | 9870 ± 2080 nM | 4200 ± 1200 nM | 3000 ± 1010 nM | 2810 ± 990 nM | 5050 ± 1800 nM | 15500 ± 3010 nM | 3000 to 15500 nM | – | – | – | – | – | –
c1ccc(N=NNc2ccccc2)cc1 [G, 1,3-diphenyltriazene] | 9400 ± 2300 nM | 5530 ± 1440 nM | 6330 ± 2410 nM | 3940 ± 1450 nM | – | 3400 ± 1960 nM | 7430 ± 2100 nM | 4880 ± 1500 nM | – | 4130 ± 1800 nM | 1570 ± 340 nM | – | – | – | –
COc1ccccc1N=NNc1ccccc1OC [F, 1,3-Bis(2-methoxyphenyl)triazene] | 2260 ± 1520 nM | 1610 ± 900 nM | 1660 ± 490 nM | 1450 ± 650 nM | 7000 ± 2200 nM | 1300 ± 500 nM | 4590 ± 1760 nM | 6850 ± 2800 nM | – | – | – | – | – | – | –
Cn1nnc2c(C(N)=O)ncn2c1=O [TMZ, Temozolomide, reference compound] | 17200 ± 3200 nM | 2070 ± 1340 nM | 3820 ± 1600 nM | 2590 ± 1300 nM | 1390 ± 690 nM | 3540 ± 1560 nM | 4850 ± 1780 nM | 8880 ± 2200 nM | – | – | – | – | – | – | –
N#Cc1ccccc1N=NNc1ccccc1C#N [D, 1,3-bis (2-cyanophenyl) triazene] | 2030 ± 1050 nM | 1440 ± 710 nM | 1040 ± 380 nM | 1490 ± 420 nM | 1040 ± 110 nM | 1340 ± 440 nM | 1140 ± 400 nM | 2390 ± 1350 nM | – | – | – | – | – | – | –
O=[N+]([O-])c1ccc(N=NNc2ccccc2O)cc1 [B, 1-(4-nitrophenyl)-3-(2-hydroxyphenyl)triazene] | 3370 ± 1650 nM | 1050 ± 980 nM | 1130 ± 670 nM | 1890 ± 780 nM | 3290 ± 1300 nM | 1360 ± 340 nM | 3220 ± 1100 nM | 4200 ± 1400 nM | – | – | – | more effective | – | – | –
O=[N+]([O-])c1ccc(N=NNc2cccc(O)c2)cc1 [A, 1-(4-nitrophenyl)-3-(3-hydroxyphenyl)triazene] | 2820 ± 490 nM | 1200 ± 400 nM | 2100 ± 700 nM | 1120 ± 300 nM | 1240 ± 200 nM | 2300 ± 510 nM | 4400 ± 1310 nM | 8870 ± 2100 nM | – | – | – | – | – | – | –
CCOc1ccccc1N=NNc1ccccc1OCC [C, 1,3-bis(2-ethoxyphenyl)triazene] | 2550 ± 1330 nM | 1690 ± 1020 nM | 1660 ± 800 nM | 3330 ± 1300 nM | 590 nM | 2620 ± 960 nM | 12600 ± 2800 nM | 2540 ± 1200 nM | 560 to 3330 nM | – | – | – | high | 560 ± 200 nM | 590 ± 120 nM
